Compound activity deposited in PubChem by several laboratories.
NPY-Y2 antag: NPY-Y2 receptor antagonists, primary screen, cell-based. inhibition, % at 2.7 µM. 140,000 tested, 0.99% active. NPY-Y2 expressing cells, antagonist mode; in the data active means inhibition above about 17%
NPY2 pot ag: NPY-Y2 potentiators or agonists, primary screen, cell-based. Neuropeptide Y receptor type 2 (Homo sapiens), P49146. cells expressing NPY-Y2, potentiator/agonist read-out. activation, % at 3.6 µM. 220,000 tested, 0.45% active. AID 1359, 2008; in the data active means activation above about 27%;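 further: cells stimulated with NPY near EC25 plus isoproterenol at EC100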
NPY-Y1 PAM-ag: NPY-Y1 receptor potentiators or agonists, primary screen, cell-based | NPY-Y1 expressing cells, potentiator/agonist activation | 220,000 tested, 0.37% active | activation, % at 3.6 µM | AID 1304, 2008; in the data active means activation above about 33%, passing the limit was not always enough;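 further: cells stimulated with NPY at EC10 then isoproterenol at EC100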
PGE2 EP2 inh: human EP2 receptor antagonists, primary screen, TR-FRET cAMP, C6 glioma cells | inhibition, % at 25 µM | Prostaglandin E2 receptor EP2 subtype (Homo sapiens), P43116 | 260,000 tested, 0.52% active | C6 glioma cells expressing human EP2; cells stimulated with saturating PGE2;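 active means percent inhibition above 40 after rounding to a whole number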;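 further: rat C6 glioma host cells with rolipram phosphodiesterase inhibitor present; the protocol text gives 20 µM as final concentration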
Target sequence (P43116 whole entry, looked up): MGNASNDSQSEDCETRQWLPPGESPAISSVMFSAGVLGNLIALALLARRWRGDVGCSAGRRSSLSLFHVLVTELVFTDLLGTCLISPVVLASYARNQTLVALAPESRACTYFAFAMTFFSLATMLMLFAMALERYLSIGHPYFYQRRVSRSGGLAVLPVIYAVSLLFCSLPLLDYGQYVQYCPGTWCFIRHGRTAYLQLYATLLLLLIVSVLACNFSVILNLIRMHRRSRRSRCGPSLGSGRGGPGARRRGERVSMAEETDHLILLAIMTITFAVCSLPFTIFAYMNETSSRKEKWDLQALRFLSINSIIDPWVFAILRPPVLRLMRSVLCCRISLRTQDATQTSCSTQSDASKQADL
NPY-Y1 antag: NPY-Y1 receptor antagonists, primary screen, cell-based. inhibition, % at 3.6 µM. AID 1040, 2008. Neuropeptide Y receptor type 1 (Homo sapiens), P25929. HEK293-CNG Y1 cells, membrane potential fluorescence; NPY at EC95, then isoproterenol. 200,000 tested, 1% active;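 active means inhibition above the campaign mean inhibition of all tested compounds plus 3 SD, cut at about 20% in these data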
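Material: HEK293 Y1/CNG channel cell line; also added: NPY (25 nM), isoproterenol (1 µM), Ro 20-1724 (25 µM); doses: one concentration, 3.6 µM, in 0.4% DMSO; schedule: compound incubation 1 h at room temperature, readout 45 min post-stimulation; technique: membrane potential fluorescence; measure: fluorescence ratio normalized to % inhibition between controls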
EP2 modulator: EP2 receptor modulators, cAMP readout, primary screen, cell-based, HTRF cAMP, PGE2 stimulation; Prostaglandin E2 receptor EP2 subtype (Homo sapiens), P43116; EP2-expressing cells, cAMP HTRF FRET, PGE2 co-stimulation; induction, % at 25 µM; 260,000 tested, 0.83% active; AID 940, 2007;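 active means compounds whose cAMP rise, as percent of the full-agonist control response, exceeds 60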;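 further: rat C6 glioma line stably carrying human EP2 under a CMV promoter; the protocol text gives 20 µM as final concentration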
Large screens that a line does not name were inactive; ! = not confirmed by another sample. The list is not random: actives were taken first. Their share in the collection is about 2.8%.

Cc1cc2nc(CCN3CCOCC3)n(S(=O)(=O)c3ccc(C(C)(C)C)cc3)c2cc1C	EP2 modulator 61.4
O=C(NCCN1CCOCC1)c1cnn2c(-c3ccccc3)cc(-c3ccccc3)nc12	NPY-Y2 antag 20.1, NPY-Y1 antag 35.6
COc1ccc2[nH]c(=O)c(CN(C(=O)Nc3ccccc3Cl)C3CCCC3)cc2c1	none (no result: NPY-Y2 antag, NPY2 pot ag, NPY-Y1 PAM-ag, NPY-Y1 antag)
CCOC(=O)c1cc2c(ccn2-c2ccc(F)cc2)n1CC(=O)NC(C)(C)C	none (no result: NPY-Y2 antag)
COCc1cc(/C=N\NC(=O)COc2ccccc2)ccc1OC	none
Cc1occc1-c1nnc(SCC(N)=O)n1CC1CCCO1 (stereo not drawn)	none (no result: NPY-Y2 antag, NPY2 pot ag, NPY-Y1 PAM-ag, NPY-Y1 antag)
CC1=c2c(oc3cc(O)c(Nc4c(C)cc(O)cc4O)c(C)c23)=CC(=O)C1=Nc1c(C)cc(O)cc1O	PGE2 EP2 inh 53.5 (no result: NPY-Y2 antag, NPY2 pot ag, NPY-Y1 PAM-ag, NPY-Y1 antag)
CCOC(=O)c1c(NC(=O)C2C3C=CC(C3)C2C(=O)O)sc2c1CC(C)CC2 (stereo not drawn)	none (no result: NPY-Y2 antag)
CN1CCC[C@H](C(=O)OCC(=O)[C@]2(O)CC[C@@H]3[C@H]4CCC5=CC(=O)CC[C@@]5(C)[C@@H]4[C@@H](O)C[C@]32C)C1	PGE2 EP2 inh 52.8 (no result: NPY-Y2 antag, NPY2 pot ag, NPY-Y1 PAM-ag, NPY-Y1 antag)
Cc1c(C(N)=O)sc2nc[nH]c(=O)c12	none (no result: NPY-Y2 antag, NPY2 pot ag, NPY-Y1 PAM-ag, NPY-Y1 antag)
CCOC(=O)c1sc2nc(N3CCOCC3)c3c(c2c1N)CCCC3	none
CN(CC(=O)Nc1ccc2c(c1)OCCO2)S(=O)(=O)c1ccccc1	none (no result: NPY-Y2 antag, NPY2 pot ag, NPY-Y1 PAM-ag, NPY-Y1 antag)
O=C1c2ccccc2C(=O)c2c(Nc3cc4c5c(ccc6c7ccc8c9c(cc(Nc%10cccc%11c%10C(=O)c%10ccccc%10C%11=O)c(c3c56)c97)-c3ccccc3C8=O)C(=O)c3ccccc3-4)cccc21	PGE2 EP2 inh 43.7 (no result: NPY-Y2 antag, NPY2 pot ag, NPY-Y1 PAM-ag, NPY-Y1 antag)
O=C(O)c1ccc(Oc2ccccc2)o1	EP2 modulator 69.6 (no result: NPY-Y2 antag, NPY-Y1 antag)
COc1cc2ncn3c(=O)n(CC(=O)NC(C)(C)C)nc3c2cc1OC	none (no result: NPY-Y2 antag, NPY2 pot ag, NPY-Y1 PAM-ag, NPY-Y1 antag)
O=C(Nc1ccccc1Cl)c1ccccc1Cc1ccccc1	EP2 modulator 63.9
Cc1cc(C)c2c(n1)nn1c(N3CCCC3)cc(C)nc21	none (no result: NPY-Y2 antag, NPY2 pot ag, NPY-Y1 PAM-ag, NPY-Y1 antag)
COc1cc(OC)cc(C(=O)NC(=S)Nc2ccc(S(=O)(=O)Nc3nccs3)cc2)c1	none (no result: NPY-Y2 antag, NPY2 pot ag, NPY-Y1 PAM-ag, NPY-Y1 antag)
COc1ccc(CNc2ncnc3c2[nH]c2cc(OC)c(OC)cc23)cc1	PGE2 EP2 inh 53.6 (no result: NPY-Y2 antag, NPY-Y1 antag)
Cn1c(=O)c2c(nc(NCCCN3CCOCC3)n2Cc2ccc(Cl)c(Cl)c2)n(C)c1=O	NPY-Y2 antag 23.2, NPY-Y1 antag 20.4 (no result: PGE2 EP2 inh, EP2 modulator)
C[C@H]1CC(C)(C)C[C@@](OCCN2CCCCC2)(c2ccccc2)C1	PGE2 EP2 inh 53.4 (no result: NPY-Y2 antag, NPY2 pot ag, NPY-Y1 PAM-ag, NPY-Y1 antag)
Cc1cccc(C2(c3cccc(C)c3)CC2C(=O)Nc2ccc([N+](=O)[O-])cc2O)c1 (stereo not drawn)	EP2 modulator 60.8
C[c-]1[c-](C)[c-](C)[c-](C)[c-]1C.[Fe].c1cc2nccc(N3CCCC3)[c-]2c1 (stereo not drawn)	PGE2 EP2 inh 55.1! (no result: NPY-Y2 antag, NPY2 pot ag, NPY-Y1 PAM-ag, NPY-Y1 antag)
O=C(O)c1cccc(CSc2nc(-c3ccc(Cl)cc3)cc(C(F)(F)F)n2)c1	EP2 modulator 63.5
CCN(CC)c1c(-c2ccccc2)c2cc(C)ccc2[nH]c1=O	EP2 modulator 60.6
COc1ccccc1-c1cc(C(F)(F)F)nc(S(=O)(=O)CCCC(=O)NC(C)C)n1	none
COc1ccc2c(c1)cc(C)c1nn(CC(N)=O)c(=O)n12	EP2 modulator 84.0 (no result: NPY-Y2 antag, NPY2 pot ag, NPY-Y1 PAM-ag, NPY-Y1 antag)
COc1ccc(-c2csc3ncnc(Cl)c23)cc1	none (no result: NPY-Y2 antag)
FC(F)(F)COc1nc(N2CCOCC2)nc(N(c2ccccc2)c2ccccc2)n1	NPY-Y2 antag 19.9, NPY-Y1 antag 20.9
